Screens: PubChem BioAssay, The Scripps Research Institute Molecular Screening Center
TAAR1 ag: agonists of human TAAR1. 0.99% of 360,000 active. CHO RD-HGA16 TAAR1, Fluo-8 calcium fluorescence; vehicle wells 0%, saturating PEA agonist 100%. Q96RJ0. activation, % at 3 µM;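 active = activation above the mean activation of all test compounds in the run plus 3 SD, cut at about 38% in these data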
Target sequence (Q96RJ0 whole entry, looked up): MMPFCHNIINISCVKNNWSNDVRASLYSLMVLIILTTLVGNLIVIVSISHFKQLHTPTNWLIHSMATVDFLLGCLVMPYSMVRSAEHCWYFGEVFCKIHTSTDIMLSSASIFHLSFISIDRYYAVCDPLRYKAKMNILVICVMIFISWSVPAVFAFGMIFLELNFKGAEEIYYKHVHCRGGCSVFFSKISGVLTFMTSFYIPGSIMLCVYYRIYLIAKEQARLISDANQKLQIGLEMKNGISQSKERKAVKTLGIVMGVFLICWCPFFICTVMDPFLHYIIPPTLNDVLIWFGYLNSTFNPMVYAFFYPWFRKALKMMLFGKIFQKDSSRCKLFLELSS
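System: CHO-derived RD-HGA16 cells with stable Gα16 and human TAAR1 / Times: 17-24 h plating, Fluo-8 75 min 37 °C, 30 min RT / Technique: calcium-sensitive Fluo-8 signal, excitation 470-495, emission 515-575 nm / Measure: % activation relative to PEA EC100 response / Benchmarks: DMSO and PEA EC100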
GPR7 antagonist: human neuropeptides B/W receptor 1 antagonism. P48145. GPR7-expressing cells, fluorescence antagonist assay. inhibition, % at 4.4 µM. 1.1% of 290,000 active. AID 1861; in the data active = inhibition above about 16%, passing the limit was not always enough;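 also: cells stimulated with the agonist NPW; 0% = agonist with vehicle and 100% = vehicle without agonist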
Target sequence (P48145 whole entry, looked up): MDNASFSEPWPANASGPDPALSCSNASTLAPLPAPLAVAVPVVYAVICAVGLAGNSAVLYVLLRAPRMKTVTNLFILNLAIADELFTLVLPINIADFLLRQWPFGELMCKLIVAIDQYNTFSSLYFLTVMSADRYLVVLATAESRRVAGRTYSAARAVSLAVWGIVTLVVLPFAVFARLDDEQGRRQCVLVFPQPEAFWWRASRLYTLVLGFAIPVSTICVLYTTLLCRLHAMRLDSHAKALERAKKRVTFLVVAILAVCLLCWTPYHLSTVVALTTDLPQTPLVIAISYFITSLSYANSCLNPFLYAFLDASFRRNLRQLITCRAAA
CHO parental Ca: counter-screen for OX1R antagonists: effect in parental CHO cells; parental CHO-K1, ATP-induced calcium, Fluo-8 fluorescence; inhibition, % at 5.6 µM; 0.63% of 330,000 active; AID 463079;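 active = inhibition above that plate's mean sample inhibition plus 3 SD, cut at about 26% in these data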;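 also: 0% = ATP-challenged DMSO wells and 100% = DMSO wells without ATP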
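Test system: untransfected parental CHO cell line; also added: ATP stimulus; dosing: 5.6 µM, single dose; signal: calcium-sensitive Fluo-8 fluorescence; measure: percent inhibition of ATP-evoked calcium rise, normalized to controls; benchmarks: low control ATP plus DMSO, high control DMSO only; replication: one well per compound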
OX1R antag-1: antagonists of human orexin 1 receptor. O43613. CHO/OX1R cells, Fluo-8 calcium fluorescence, orexin A. inhibition, % at 5 µM. 0.43% of 330,000 active. AID 434989;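 active = inhibition above its plate's threshold, mean inhibition of all tested compounds on the plate plus 3 SD, cut at about 37% in these data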;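 also: 0% = orexin A challenge wells and 100% = SB-334867-A antagonist wells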
OX1R antag-2: blocks the human orexin 1 receptor | OX1R-expressing cells, FRET antagonist read-out | inhibition, % at 6.6 µM | 1.8% of 330,000 active; in the data active = inhibition mostly above about 38%, no sharp cut-off; inactive = mostly below about 40%;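 also: 0% = agonist challenge alone and 100% = reference antagonist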
TAAR1 antag: antagonists of human TAAR1 | AID 624466 | CHO RD-HGA16 TAAR1, Fluo-8 calcium fluorescence, antagonist | 1.5% of 360,000 active | Q96RJ0 | inhibition, % at 3 µM;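 active = inhibition above a per-plate cutoff, the mean inhibition of test compounds on that plate plus 3 SD, cut at about 49% in these data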;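 also: 0% = DMSO plus EC80 beta-PEA response and 100% = DMSO alone without agonist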
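test system = CHO RD-HGA16 cells bearing hTAAR1 | replication = singlicate | controls = DMSO-only wells and EC80 β-PEA-stimulated wells | reagent = EC80 β-phenethylamine stimulus | read-out basis = percent inhibition of PEA-evoked calcium signal, max/basal emission ratio | schedule = seeding 17-24 h prior, 75-min 37 °C, 30-min RT dye loading | signal = kinetic Fluo-8 calcium fluorescence measurement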
nonsel antag count: counter-screen for TAAR1 antagonists: nonselective antagonists; inhibition, % at 3 µM; 77% of 2,400 active; counterscreen cell line, calcium fluorescence, antagonist mode; shares compounds with TAAR1 antag; in the data active = inhibition above about 22%;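 also: CHO-Ga16 host cells stimulated with ATP at an EC80 level; 0% = agonist EC80 plus vehicle and 100% = vehicle without agonist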
TAAR1 antag conf: human TAAR1 antagonism, confirmed; shares compounds with TAAR1 antag; TAAR1-expressing cells, fluorescence antagonist read-out; inhibition, % at 3 µM; 40% of 2,400 active; AID 651785; in the data active = inhibition above about 49%;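 also: CHO-Ga16 host cells challenged with agonist PEA near its EC80; 0% = agonist at EC80 plus vehicle and 100% = vehicle with no agonist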
Ga16 ag counter: nonselective Ga16 agonism, counter-screen | shares compounds with TAAR1 antag | Ga16-expressing cells, calcium fluorescence, agonist counterscreen | activation, % at 3 µM | 18% of 2,400 active | AID 651953; in the data active = activation above about 12%;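 also: 0% = vehicle wells and 100% = saturating stimulus response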
TAAR1 ag counter: counter-screen for human TAAR1 antagonists: TAAR1 agonists. shares compounds with TAAR1 antag. 2% of 2,400 active. hTAAR1 cell line, fluorescence activation, agonist mode. activation, % at 3 µM. AID 651955; in the data active = activation above about 37%;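 also: CHO cells stably expressing TAAR1 with calcium dye readout; 0% = DMSO vehicle and 100% = full agonist response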
* hit, by the source's call; nt = no result shown. A selection: hits, their analogues and other compounds. The true share with any hit is near 4.5%.

SMILES	TAAR1 ag	GPR7 antagonist	CHO parental Ca	OX1R antag-1	OX1R antag-2	TAAR1 antag	nonsel antag count	TAAR1 antag conf	Ga16 ag counter	TAAR1 ag counter
Cc1nc2ccccc2c2c(N)c3ccccc3n12	10	0	3	-17	10	56*	22*	33	7	7
CC(=O)Nc1ccc(NC(=O)COc2ccc(-c3ccc(C#N)cc3)cc2)cc1	1	nt	13	-5	12	-6	nt	nt	nt	nt
O=c1c2ccccc2sc2nc(CCl)nn12	1	nt	nt	nt	nt	-2	nt	nt	nt	nt
CCOc1ccccc1NC(=O)c1cc(-c2ccccn2)nc2ccccc12	26	nt	-13	-17	16	55*	21	46	9	7
CCCCNc1c(-c2ccc(OC)c(SC(C)CC)c2)nc2ccc(Cl)cn12 (stereo not drawn)	7	nt	-12	-18	15	23	nt	nt	nt	nt
COc1cc(OC)c(OC)cc1CNC(=O)CCN1C(=O)c2cccc([N+](=O)[O-])c2C1=O	-2	-16	-7	-15	43	6	nt	nt	nt	nt
COc1cccc(N2CCN(c3ccc4nnc(CCC(=O)Nc5ccc(C)cn5)n4n3)CC2)c1	nt	-8	-13	-5	8	nt	nt	nt	nt	nt
COc1nc(N/N=C/c2ccc(-c3ccccc3[N+](=O)[O-])o2)nc(N2CCOCC2)n1	16	-2	-7	-14	30	64*	21	39	12*	11
CC(=O)c1cccc(NC(=O)c2ccc(-c3ccccc3[N+](=O)[O-])o2)c1	32	-16	-26	-7	69*	62*	24*	43	18*	18
CN(Cc1ccccc1)c1nc2c(c(=O)n(C)c(=O)n2C)n1CCCc1ccccc1	9	0	-9	-19	6	49*	27*	52*	17*	40*
CSCCC(NC(=O)c1ccc([N+](=O)[O-])cc1Cl)C(=O)OCC(=O)C12CC3CC(CC(C3)C1)C2 (stereo not drawn)	2	10	-8	-14	8	-2	nt	nt	nt	nt
COc1ccccc1NC(=O)Nc1nc(C(N)CC(C)C)cs1 (stereo not drawn)	5	nt	nt	nt	nt	-13	nt	nt	nt	nt
Cc1cc(C(C)(C)C)cc(C)c1CC1=NCCN1	32	0	-7	-8	6	-23	nt	nt	nt	nt
CCOc1cccc(-c2c(C(=O)N/N=C/c3ccncc3)nnn2-c2nonc2N)c1	16	4	-6	-19	8	1	nt	nt	nt	nt
CCN(c1ccccc1)S(=O)(=O)c1ccc(Cl)c(C(=O)OCC(=O)c2[nH]c(C)c(C(C)=O)c2C)c1	0	-12	-15	-22	22	63*	21	27	2	4
Cc1nc(-c2ccccc2)sc1C(=O)Nc1ccccc1F	9	-9	-18	-31	5	8	nt	nt	nt	nt
O=[N+]([O-])c1ccc2c(c1)C(O)n1nc(-c3ccc(Cl)cc3Cl)nc1S2 (stereo not drawn)	5	0	-9	-9	16	9	nt	nt	nt	nt
Cc1ccc2c(c1)-c1c(cnn1CC(=O)N1CCCN(Cc3ccccc3F)C1)CO2	14	2	-5	-6	43*	75*	28*	52*	10	10
COc1ccccc1OCCSc1nc2ccccc2n1CCO	5	-4	-13	-1	40	16	nt	nt	nt	nt
CCN(CC)S(=O)(=O)c1ccc(/C=C/C(=O)Nc2cccc(F)c2)cc1	10	10	-2	-14	23	58*	39*	62*	10	7
COc1ccc(NC(=O)CN2C(=O)NC(C)(c3ccccc3)C2=O)c(OC)c1 (stereo not drawn)	6	-4	-4	-8	6	21	nt	nt	nt	nt
O=C(NCCN1CCN(Cc2ccc([N+](=O)[O-])cc2)CC1)C(=O)Nc1ccccc1	0	7	7	-6	13	-27	nt	nt	nt	nt
Cc1cccc(NC(=O)COC(=O)c2cc3ccccc3oc2=O)c1	2	-6	-6	-3	26	5	nt	nt	nt	nt
CCCCn1c(SCC(=O)NCc2ccc3c(c2)OCO3)nnc1C(CC)N(C)C (stereo not drawn)	10	nt	nt	nt	nt	-36	nt	nt	nt	nt
NC(=O)C1CCN(c2ncnc3c2c(-c2ccccc2)cn3-c2ccccc2)CC1	8	-8	-4	-19	13	64*	25*	41	9	8
SMILES	TAAR1 ag	GPR7 antagonist	CHO parental Ca	OX1R antag-1	OX1R antag-2	TAAR1 antag	nonsel antag count	TAAR1 antag conf	Ga16 ag counter	TAAR1 ag counter
O=S(=O)(NCc1ccccc1)c1ccc(-c2cnc(C3CC3)o2)cc1	-1	-2	-11	-4	16	2	nt	nt	nt	nt
COc1ccc(-n2nc(C(=O)NCC(=O)Nc3cc(OC)c(OC)c(OC)c3)c3ccccc3c2=O)cc1OC	16	-10	-25	-29	-2	64*	29*	51*	7	13
O=S(=O)(Nc1nccs1)c1ccc(NCc2cc(Br)cc(Br)c2O)cc1	12	-11	-4	-10	15	7	nt	nt	nt	nt
COc1ccccc1-c1nc2s/c(=C\c3cccs3)c(=O)n2n1	6	-8	1	-5	-1	-2	nt	nt	nt	nt
O=C1CC2c3cc(Br)ccc3CCN2C(=O)CN1Cc1ccccc1 (stereo not drawn)	5	nt	nt	nt	nt	-5	nt	nt	nt	nt
CCc1ccc(S(=O)(=O)Nc2ccc(O)c3c(=O)cc(-c4ccccc4Cl)oc23)cc1	14	nt	-18	-12	32	61*	4	25	7	16
CN1CCn2cnc(C(=O)Nc3ccc(CNC(=O)OC(C)(C)C)cc3)c2C1=O	0	nt	nt	nt	nt	21	nt	nt	nt	nt
CC(C)[C@@H](C)/C=C/[C@@H](C)[C@H]1CC[C@@H]2[C@]1(C)CCC1[C@]23C=C[C@]2(C[C@@H](O)CC[C@]12C)N(c1ncc(C(F)(F)F)cc1Cl)O3 (stereo partly drawn)	0	nt	nt	nt	nt	-9	nt	nt	nt	nt
CN(C(=O)[C@@H](Cc1ccccc1)NC(=O)[C@H]1O[C@@H](n2ccc(=O)[nH]c2=O)[C@H](O)[C@@H]1O)C1CCCCC1	2	nt	nt	nt	nt	-23	nt	nt	nt	nt
O=C(Cc1ccc(F)cc1)Nc1nc(-c2ccc(F)c(F)c2)cs1	10	9	nt	nt	nt	74*	34*	45	7	4
CC(C)(C)c1nnc(N/N=C/c2ccccc2O)n(N)c1=O	25	2	-9	-11	22	59*	42*	64*	19*	17
COc1ccc(CCn2c(C)cc3c(c2=O)C(c2ccc4c(c2)OCO4)C(C#N)=C(N)O3)cc1OC (stereo not drawn)	2	-1	-8	-22	15	53*	29*	37	4	4
